167 variants from the RNAGym collection of RNA variant scans (doi:10.1101/gad.245936.114) can be followed below.

Fewer inactive variants are shown than the library holds.

B1: tRNA (parent)
chain: CUCUCGGUAGCCAAGUUGGUUUAAGGCGCAAGACUUUAAUUUAUCACUACGAAAUCUUGAGAUCGGGCGUUCGACUCGCCCCCGGGAGAUUUUUUCCUCGAGCAA

Variants of B1 are the subject of the data set. Nature of the data set: nonsense suppression (GFP-seq) (ratio to wild type); higher = more function; SUP4oc tRNA, yeast GFP reporter sort-seq. The method in brief:
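Yeast carrying genome-integrated SUP4oc tRNA variants from a library with ~3% random mutations were grown in raffinose/galactose medium with 80 mg/L adenine. Each strain also carried a galactose-driven GFP ochre reporter and RFP. Cells were sorted into GFP/RFP bins, and each bin was Illumina-sequenced (phred ≥30). Nonsense suppression (GFPSEQ) is the bin median GFP/RFP, weighted by each variant's estimated cell share per bin, relative to wild-type SUP4oc; variants needed ≥100 reads and ≥30 cells.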
C5A G18U U76C G86A: the nonsense suppression is at most 0.026.

On to U4G U57G, for which the nonsense suppression was determined as 0.0369.

With U4G A33G, the nonsense suppression was 0.0332.

On to C5U A9G, for which the nonsense suppression is 0.0324.

With C5U U21A, the nonsense suppression is at most 0.026.

On to G6A A23G G25C U63C C80G, for which the nonsense suppression was at most 0.026.

With U4C A13C, the nonsense suppression was found to be 1.05.

U4C A13U: the nonsense suppression was determined as 1.12.

As for U4C A13G, the nonsense suppression came out at 0.774.

For U4C C11U, the nonsense suppression turned out to be 0.109.

Regarding G6C U35G, the nonsense suppression was at most 0.026.

Turning to C5U C80G, the nonsense suppression is at most 0.026.

With G7A G26U C29A, the nonsense suppression is at most 0.026.

As to U4G G66A, the nonsense suppression came out at 0.0774.

Turning to U4G G7A, the nonsense suppression came to 0.0974.

C5A A14G: the nonsense suppression was at most 0.026.

On to G6A G19C G67C A87G, for which the nonsense suppression was at most 0.026.

On to C5U U22C U57C A74C, for which the nonsense suppression is at most 0.026.

As for U4C A9G G15A A30U, the nonsense suppression was 0.0449.

In the case of C5U C11A U21G A87U, the nonsense suppression is at most 0.026.

Take C5U: the nonsense suppression worked out at 0.096.

Take C5A G19C A62G: the nonsense suppression is at most 0.026.

On to G7A C34U, for which the nonsense suppression was at most 0.026.

For the variant G6U C83G, the nonsense suppression was determined as 0.923.

On to C5G G10C U57C, for which the nonsense suppression was at most 0.026.

Consider U4G C75U, for which the nonsense suppression came to 1.1.

Turning to C5U G19C U35A A89G, the nonsense suppression was at most 0.026.

For U4C G25C, the nonsense suppression was determined as 0.723.

For the variant U4C G25A, the nonsense suppression was 0.162.

For the variant U4G A89U, the nonsense suppression was determined as 0.0348.

Consider U4C A24C, for which the nonsense suppression is 1.06.

Consider U4C A24G, for which the nonsense suppression turned out to be 0.31.

As for U4C A24U, the nonsense suppression worked out at 0.84.

Regarding C5A A30U C68A, the nonsense suppression is at most 0.026.

Regarding U4G A31U, the nonsense suppression is 0.0387.

For U4G A31G, the nonsense suppression came out at 0.0398.

C5G C12G U16C G32A: the nonsense suppression is at most 0.026.

For C5A U63A G66C, the nonsense suppression was at most 0.026.

As to U4G C56U, the nonsense suppression came out at 0.0355.

C5G C12A G59U: the nonsense suppression was at most 0.026.

As to G6C G15A, the nonsense suppression is at most 0.026.

Consider G6U C80U, for which the nonsense suppression was at most 0.026.

U4C A9G U22G: the nonsense suppression was 0.202.

As to U4C G78A, the nonsense suppression was found to be 0.978.

As for U4C G78C, the nonsense suppression turned out to be 1.06.

Regarding U4C G78U, the nonsense suppression is 1.12.

As for U4C U22G G26U G73C G78C, the nonsense suppression was at most 0.026.

Take C5U G10A A13G G73A C75A G86C: the nonsense suppression is at most 0.026.

For G7A A54C G67U, the nonsense suppression is at most 0.026.

As for U4C U22C G86A, the nonsense suppression turned out to be 1.16.

With U4C G6U G28A, the nonsense suppression stood at 0.427.

For the variant C5G A13U G19U U35G A87G, the nonsense suppression is at most 0.026.

As to C5G A24U U57C G66U, the nonsense suppression is at most 0.026.

With G6C A9U G65U G85C, the nonsense suppression is at most 0.026.

Regarding U4G A23C G26U A62U G69C G84U, the nonsense suppression was 0.116.

On to G6U U20A C83G, for which the nonsense suppression came to 0.186.

Consider G6A G10A G19C A54U G73C G88U, for which the nonsense suppression is at most 0.026.

Take U4C U16C A31U: the nonsense suppression was 0.97.

C5U A62C G65C U70G U71A: the nonsense suppression was at most 0.026.

As for G7A A9C A54G, the nonsense suppression is at most 0.026.

Regarding C5G U57G U71G, the nonsense suppression was at most 0.026.

Regarding U4G A87C, the nonsense suppression is 0.0794.

With U4G G61A C75A, the nonsense suppression was 0.558.

On to U4C U63C G67A, for which the nonsense suppression is at most 0.026.

On to U4G U63A, for which the nonsense suppression worked out at 0.199.

For U4C C80U, the nonsense suppression stood at 0.651.

As for C5U A87G, the nonsense suppression was 0.0561.

Consider U4G C72G, for which the nonsense suppression was 0.0909.

For G6U C81A, the nonsense suppression is at most 0.026.

In the case of C5G G59A A62C, the nonsense suppression is at most 0.026.

Take G6U U17C G28U U55C G69U G88U: the nonsense suppression is at most 0.026.

As for C5G U16A U22C U57C C72U A87C, the nonsense suppression is at most 0.026.

For U4C G85A, the nonsense suppression was 0.625.

In the case of G6U C11U A13U, the nonsense suppression is at most 0.026.

Regarding U4C U22A G86A, the nonsense suppression is 0.552.

On to C5U C11U G66A, for which the nonsense suppression was at most 0.026.

U4G G85C: the nonsense suppression stood at 0.813.

Consider U4C G15A U21A, for which the nonsense suppression was found to be 0.214.

In the case of U4G C5G U17C U63C A74U, the nonsense suppression was at most 0.026.

Regarding U4C A31U U57G G88U, the nonsense suppression was at most 0.026.

G6C C77G: the nonsense suppression is at most 0.026.

Regarding G7A U20G, the nonsense suppression was at most 0.026.

As to C5U A13C, the nonsense suppression came out at 0.0679.

Take U4C U35G G61A G78A C83A G86C: the nonsense suppression is at most 0.026.

With U4G U8A, the nonsense suppression was at most 0.026.

As to G7A G28U C34A, the nonsense suppression was at most 0.026.

Take C5U C29U C34U A87C: the nonsense suppression was at most 0.026.

For U4G G6A, the nonsense suppression is 0.0297.

In the case of U4C A9C, the nonsense suppression was 1.02.

In the case of U4C A9U, the nonsense suppression stood at 1.07.

For U4C A9G, the nonsense suppression was found to be 0.391.

C5A G7U U17C: the nonsense suppression is at most 0.026.

On to C5G A60C C64A, for which the nonsense suppression is at most 0.026.

Regarding C5G A87U, the nonsense suppression was at most 0.026.

As to U4C A31U, the nonsense suppression worked out at 1.04.

Take U4C U58G A74C: the nonsense suppression was at most 0.026.

For U4C U8A, the nonsense suppression stood at 0.0441.

For G7A G18U, the nonsense suppression was at most 0.026.

For C5G U55C U70C, the nonsense suppression is at most 0.026.

For the variant C5U A14G U55G, the nonsense suppression is at most 0.026.

Turning to C5U A23G G26C G78A, the nonsense suppression is at most 0.026.

For the variant G6A C79U G88C, the nonsense suppression was at most 0.026.

As to C5G G6A A33U U35G U70C, the nonsense suppression is at most 0.026.

For the variant G6A C29G A62C C75G, the nonsense suppression is at most 0.026.

As for C5G G25C G69C C80A, the nonsense suppression is at most 0.026.

Regarding G6A A13G U20G C34A G73A, the nonsense suppression turned out to be 0.0802.

As for U4C A30U, the nonsense suppression was found to be 0.0792.

As for U4C C27U G61A, the nonsense suppression was found to be 0.205.

Take U4G G18C A24G G61C C81A: the nonsense suppression was found to be 0.057.

Take C5A A24U G66A: the nonsense suppression is at most 0.026.

As to C5U G28C A30G A33U, the nonsense suppression is at most 0.026.

With C5A U16G G88U, the nonsense suppression was at most 0.026.

As to C5G G61A, the nonsense suppression was at most 0.026.

With C5A A30G, the nonsense suppression turned out to be 0.0272.

Take G6A G7U A54C: the nonsense suppression was at most 0.026.

Turning to C5A A23C A31G G61A, the nonsense suppression was at most 0.026.

Consider G6A G25C A33G, for which the nonsense suppression is at most 0.026.

Turning to G7A G59A U71G G73A G84A G85U, the nonsense suppression was at most 0.026.

U4G A23U A24C A33U G67A G84C A87G G88C: the nonsense suppression was at most 0.026.

In the case of G7A A23C C56G, the nonsense suppression is at most 0.026.

With U4C U8G G65A, the nonsense suppression was at most 0.026.

With U4C A14G G61A U71A, the nonsense suppression was at most 0.026.

In the case of C5A G59C, the nonsense suppression is at most 0.026.

Regarding C5A A13C U58A C81A, the nonsense suppression is at most 0.026.

For U4C G6U, the nonsense suppression amounted to 0.959.

Take G6A U55C: the nonsense suppression amounted to 0.262.

With G6A U55G, the nonsense suppression is at most 0.026.

Turning to G6A U55A, the nonsense suppression was at most 0.026.

As to U4C G86A, the nonsense suppression worked out at 1.09.

As to U4C G86C, the nonsense suppression was found to be 0.162.

On to C5G U76G, for which the nonsense suppression is at most 0.026.

Take U4C A60C: the nonsense suppression is 1.04.

As for U4C A13G C29U, the nonsense suppression came out at 0.221.

On to C5U C83G, for which the nonsense suppression is at most 0.026.

Consider U4G U20G, for which the nonsense suppression turned out to be 0.834.

On to U4G U20A, for which the nonsense suppression is 0.0644.

In the case of U4G A24C, the nonsense suppression came out at 0.134.

Take C5U G6A C11A G25A: the nonsense suppression is at most 0.026.

Consider U4G C12G, for which the nonsense suppression amounted to 0.0311.

For U4G A30U, the nonsense suppression is 0.0386.

As to U4C A23U A54G G59U G67C, the nonsense suppression was at most 0.026.

In the case of U4G C81U, the nonsense suppression came to 0.161.

For the variant C5G A13G G78U, the nonsense suppression was at most 0.026.

U4C G73A: the nonsense suppression was 1.04.

With C5G G25C G69C, the nonsense suppression is at most 0.026.

Regarding U4C U17C, the nonsense suppression was 1.04.

U4C A54C: the nonsense suppression is 1.01.

Consider G6A A24G C27A C29G, for which the nonsense suppression was at most 0.026.

For the variant G6A C81U, the nonsense suppression was found to be 0.0651.

Consider C5G A74G, for which the nonsense suppression was at most 0.026.

With G7A C81G, the nonsense suppression is at most 0.026.

For the variant U4C A13G C83U, the nonsense suppression was determined as 0.334.

Regarding U4C A62U, the nonsense suppression came to 0.272.

Consider G6U U58G U76C C80G, for which the nonsense suppression is at most 0.026.

As for U4C U35A C83A, the nonsense suppression was at most 0.026.

As to U4G C5U, the nonsense suppression was 0.0955.

On to G6A G78A, for which the nonsense suppression came out at 0.037.

For U4C A9G A13G U76C, the nonsense suppression was 0.202.

For U4G U20G U22A, the nonsense suppression amounted to 0.21.

Take C5A A60G: the nonsense suppression amounted to 0.0265.

As for C5A A60C, the nonsense suppression was determined as 0.0331.

For C5G G66U U71C, the nonsense suppression is at most 0.026.

On to G6C U71A, for which the nonsense suppression was at most 0.026.

Take G6A A31C A60C C72A G86A: the nonsense suppression was at most 0.026.

On to U4G G32A A33G, for which the nonsense suppression is at most 0.026.

Take C5A G61C: the nonsense suppression turned out to be 0.0329.

In the case of U4C G59A, the nonsense suppression is at most 0.026.
